ChEMBL document CHEMBL3994667, “Small Molecule Lysyl Oxidase-like 2 (LOXL2) Inhibitors: The Identification of an Inhibitor Selective for LOXL2 over LOX” (ACS Med Chem Lett, 2017)

Assays:
Lysyl oxidase homolog 2 [1] = molecular target: T1, Lysyl oxidase homolog 2 (Homo sapiens, UniProt Q9Y4K0); assay: Inhibition of full length recombinant human LOXL2 expressed in CHO cells assessed as reduction in H2O2 production using DAP as substrate preincubated for 2 hrs followed by substrate addition measured every 2 minutes for 50 minutes by Amplex red dye based fluorescence assay
T1 sequence (Q9Y4K0 whole entry): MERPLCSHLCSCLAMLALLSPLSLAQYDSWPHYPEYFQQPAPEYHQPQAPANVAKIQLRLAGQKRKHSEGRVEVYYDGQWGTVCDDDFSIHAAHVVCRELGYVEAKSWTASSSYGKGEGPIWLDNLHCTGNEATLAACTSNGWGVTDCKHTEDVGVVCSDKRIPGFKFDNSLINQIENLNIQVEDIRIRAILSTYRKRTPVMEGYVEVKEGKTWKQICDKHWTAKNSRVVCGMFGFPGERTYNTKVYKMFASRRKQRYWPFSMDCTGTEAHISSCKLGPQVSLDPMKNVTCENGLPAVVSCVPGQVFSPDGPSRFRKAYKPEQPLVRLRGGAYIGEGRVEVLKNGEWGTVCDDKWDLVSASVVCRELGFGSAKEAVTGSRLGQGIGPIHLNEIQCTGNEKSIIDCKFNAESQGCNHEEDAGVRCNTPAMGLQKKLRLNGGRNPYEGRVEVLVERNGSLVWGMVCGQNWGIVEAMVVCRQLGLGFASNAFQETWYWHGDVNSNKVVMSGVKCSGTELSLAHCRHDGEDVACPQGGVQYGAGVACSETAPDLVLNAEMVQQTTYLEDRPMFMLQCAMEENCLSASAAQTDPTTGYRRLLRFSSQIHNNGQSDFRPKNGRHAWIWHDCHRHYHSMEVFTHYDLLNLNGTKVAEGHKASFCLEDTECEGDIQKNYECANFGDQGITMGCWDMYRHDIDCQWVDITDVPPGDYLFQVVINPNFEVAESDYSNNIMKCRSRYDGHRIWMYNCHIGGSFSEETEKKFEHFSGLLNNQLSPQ

Lysyl oxidase homolog 2 [2] = molecular target: T1, Lysyl oxidase homolog 2; assay: Inhibition of full length recombinant human LOXL2 expressed in CHO cells assessed as reduction in H2O2 production using DAP as substrate preincubated for 15 mins followed by substrate addition measured every 2 minutes for 50 minutes by Amplex red dye based fluorescence assay
How it was run: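 Enzyme source: serum-free concentrated conditioned medium from CHO cells stably expressing human LOXL2. Inhibitor preincubated with enzyme for 15 min, then 1,5-diaminopentane (DAP) added. H2O2 from oxidative deamination read by Amplex Red. IC50 reported as geometric mean x/÷ geometric SD, with N given.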

Lysyl oxidase homolog 2 [3] = molecular target: T1, Lysyl oxidase homolog 2; assay: Inhibition of full length recombinant human LOXL2 expressed in CHO cells assessed as reduction in H2O2 production using DAP as substrate preincubated for 2 hrs followed by substrate addition measured every 2 minutes for 50 minutes in presence of BSA by Amplex red dye based fluorescence assay
How it was run: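 Serum-free concentrated conditioned medium from CHO cells stably expressing human LOXL2, supplemented with BSA. Compounds preincubated for 2 h (the screening preincubation time). Substrate was 1,5-diaminopentane, and the H2O2 formed was detected with Amplex Red. IC50 given as geometric mean x/÷ geometric SD over N determinations.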

Protein-lysine 6-oxidase = molecular target: T2, Protein-lysine 6-oxidase (Homo sapiens, UniProt P28300); assay: Inhibition of full length recombinant human LOX expressed in HEK cells assessed as reduction in H2O2 production using DAP as substrate preincubated for 2 hrs followed by substrate addition measured every 2 minutes for 50 minutes in presence of BSA by Amplex red dye based fluorescence assay
T2 sequence (P28300 whole entry): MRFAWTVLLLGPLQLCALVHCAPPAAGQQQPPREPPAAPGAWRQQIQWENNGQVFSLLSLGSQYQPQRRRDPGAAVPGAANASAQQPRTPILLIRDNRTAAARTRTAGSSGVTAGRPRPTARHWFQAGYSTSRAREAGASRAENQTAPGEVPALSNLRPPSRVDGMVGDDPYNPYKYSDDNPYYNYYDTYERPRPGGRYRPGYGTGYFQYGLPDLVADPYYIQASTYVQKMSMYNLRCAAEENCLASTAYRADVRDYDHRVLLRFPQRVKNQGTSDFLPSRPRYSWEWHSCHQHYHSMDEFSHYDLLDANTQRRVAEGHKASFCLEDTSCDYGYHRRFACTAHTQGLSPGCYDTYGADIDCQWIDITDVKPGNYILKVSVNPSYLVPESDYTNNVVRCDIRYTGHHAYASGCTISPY
How it was run: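 Enzyme source: serum-free conditioned media from HEK cells stably expressing human LOX, with BSA added to give measurable activity. Activity is measured as H2O2 from oxidative deamination of 1,5-diaminopentane (DAP), read by Amplex Red. IC50 is given as geometric mean x/÷ geometric standard deviation, with N-values reported.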

Lysyl oxidase homolog 2 [4] = molecular target: T3, Lysyl oxidase homolog 2 (Mus musculus, UniProt P58022); assay: Inhibition of full length recombinant mouse LOXL2 expressed in CHO cells assessed as reduction in H2O2 production using DAP as substrate preincubated for 2 hrs followed by substrate addition measured every 2 minutes for 50 minutes in presence of BSA by Amplex red dye based fluorescence assay; assay type: cell-based
T3 sequence (P58022 whole entry): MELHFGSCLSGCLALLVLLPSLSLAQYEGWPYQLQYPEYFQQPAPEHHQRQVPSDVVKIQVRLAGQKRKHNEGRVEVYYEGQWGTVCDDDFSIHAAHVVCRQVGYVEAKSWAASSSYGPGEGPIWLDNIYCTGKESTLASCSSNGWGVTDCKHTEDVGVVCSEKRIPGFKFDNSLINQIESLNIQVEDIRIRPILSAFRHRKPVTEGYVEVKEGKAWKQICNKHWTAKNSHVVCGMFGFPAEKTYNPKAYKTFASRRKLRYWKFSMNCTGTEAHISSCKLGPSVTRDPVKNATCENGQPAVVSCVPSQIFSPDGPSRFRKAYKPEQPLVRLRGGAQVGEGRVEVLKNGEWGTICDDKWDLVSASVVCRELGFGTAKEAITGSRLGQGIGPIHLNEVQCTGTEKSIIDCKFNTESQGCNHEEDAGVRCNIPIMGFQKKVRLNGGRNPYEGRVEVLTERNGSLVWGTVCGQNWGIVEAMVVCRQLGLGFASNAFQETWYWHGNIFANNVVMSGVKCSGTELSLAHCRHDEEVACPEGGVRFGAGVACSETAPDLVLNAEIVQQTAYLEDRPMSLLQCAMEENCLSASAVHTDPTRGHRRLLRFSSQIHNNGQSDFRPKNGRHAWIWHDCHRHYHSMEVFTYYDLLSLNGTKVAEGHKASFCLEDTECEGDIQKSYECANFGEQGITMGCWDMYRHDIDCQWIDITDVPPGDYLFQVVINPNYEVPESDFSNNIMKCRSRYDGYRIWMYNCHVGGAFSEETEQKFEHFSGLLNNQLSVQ
How it was run: (§1)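 Rodent LOXL2 is tested under the same conditions as the BSA-supplemented assay: conditioned media plus BSA, with DAP as substrate and Amplex Red detection of H2O2. Species are mouse and rat. IC50 is the geometric mean x/÷ geometric standard deviation from 3 determinations.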

Lysyl oxidase homolog 2 [5] = molecular target: T4, Lysyl oxidase homolog 2 (Rattus norvegicus, UniProt B5DF27); assay: Inhibition of full length recombinant rat LOXL2 expressed in CHO cells assessed as reduction in H2O2 production using DAP as substrate preincubated for 2 hrs followed by substrate addition measured every 2 minutes for 50 minutes in presence of BSA by Amplex red dye based fluorescence assay; how it was run: as §1
T4 sequence (B5DF27 whole entry): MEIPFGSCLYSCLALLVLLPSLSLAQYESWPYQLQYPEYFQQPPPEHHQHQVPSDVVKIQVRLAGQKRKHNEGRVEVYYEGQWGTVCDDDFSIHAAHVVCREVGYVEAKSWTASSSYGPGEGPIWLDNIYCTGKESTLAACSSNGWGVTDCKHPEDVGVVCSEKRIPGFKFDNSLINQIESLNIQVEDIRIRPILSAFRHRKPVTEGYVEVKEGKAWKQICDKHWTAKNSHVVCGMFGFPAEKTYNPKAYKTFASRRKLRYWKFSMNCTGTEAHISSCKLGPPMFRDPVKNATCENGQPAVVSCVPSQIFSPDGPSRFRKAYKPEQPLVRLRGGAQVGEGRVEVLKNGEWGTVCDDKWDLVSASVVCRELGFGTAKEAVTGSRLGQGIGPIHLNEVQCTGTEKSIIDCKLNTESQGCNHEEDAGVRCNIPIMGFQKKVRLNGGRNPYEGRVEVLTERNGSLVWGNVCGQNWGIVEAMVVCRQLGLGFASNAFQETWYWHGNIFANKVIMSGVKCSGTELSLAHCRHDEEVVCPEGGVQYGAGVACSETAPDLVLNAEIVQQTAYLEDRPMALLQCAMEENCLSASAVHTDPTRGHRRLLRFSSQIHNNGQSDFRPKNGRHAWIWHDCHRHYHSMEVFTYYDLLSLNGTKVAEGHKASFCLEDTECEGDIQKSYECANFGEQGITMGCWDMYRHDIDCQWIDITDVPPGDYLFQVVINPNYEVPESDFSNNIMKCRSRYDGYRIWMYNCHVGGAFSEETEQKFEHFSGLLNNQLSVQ

Row | SMILES | IC50 (Lysyl oxidase homolog 2 [1]) [nM] | also measured
1 | NCCc1ccccc1 [PHENETHYLAMINE] | 60100 | –
2 | NCc1ccc(N)cc1 | 47000 | –
3 | N#Cc1ccc(CN)cc1 | 670 | –
4 | NCc1ccnc(-c2cccnc2)c1 | 321 | –
5 | NCc1ccc(-c2nccs2)cc1 | 902 | –
6 | NCc1ccccc1 [BENZYLAMINE] | 64700 | –
7 | CNCc1ccc(C#N)cc1 | > 100000 | –
8 | NCc1ccnc2ccccc12 | 6040 | –
9 | N[C@@H]1C[C@H]1c1ccccc1.N[C@H]1C[C@@H]1c1ccccc1 [TRANYLCYPROMINE] | > 100000 | –
10 | NCc1ccc([N+](=O)[O-])cc1 | 719 | –
11 | NCc1ccc(F)cc1 | 26000 | –
12 | NCCc1ccncc1 | 8210 | –
13 | NCc1ccnc(F)c1 | 385 | –
14 | NCc1ccncc1F | 431 | –
15 | N=C(N)c1cccc(CN)c1 | 4970 | –
16 | COC(=O)c1cccc(CN)c1 | 3540 | –
17 | NCc1cc(-c2cccnc2)ncc1C(F)(F)F | > 31000 | –
18 | COC(=O)c1ccc(CN)cc1 | 3620 | –
19 | N=C(N)c1ccc(CN)cc1 | 1110 | –
20 | N#CCCN | 66 | IC50 (Lysyl oxidase homolog 2 [2]): 243 nM; IC50 (Lysyl oxidase homolog 2 [3]): 83 nM; IC50 (Protein-lysine 6-oxidase): 550 nM; IC50 (Lysyl oxidase homolog 2 [4]): 128 nM; IC50 (Lysyl oxidase homolog 2 [5]): 127 nM
21 | NCc1ccncc1 | 1220 | –
22 | NCc1ccnc(-n2ccnc2)c1 | 203 | –
